Measured values as given in ChEMBL document CHEMBL1156129, “Synthesis, structure-activity relationships, and characterization of novel nonsteroidal and selective androgen receptor modulators” (J Med Chem, 2009).
Calls of active or inactive are those of the source. The rule behind the calls is not given here.

Experiments:
[1] = Plasma concentration in Sprague-Dawley rat at 10 mg/kg, po after 240 mins; format: ADME, organism-based; design: dose 10 mg/kg, route oral
[2] = Plasma concentration in Beagle dog at 1 mg/kg, iv after 2 hrs; format: ADME, organism-based, Canis lupus familiaris; design: dose 1 mg/kg, route intravenous
[3] = Oral bioavailability in Sprague-Dawley rat at 10 mg/kg, po; format: ADME, organism-based; details: in vivo
[4] = Oral bioavailability in rat; format: ADME, organism-based; details: in vivo
[5] = Plasma concentration in Beagle dog at 1 mg/kg, iv after 0.5 hrs; format: ADME, organism-based, Canis lupus familiaris; design: dose 1 mg/kg, route intravenous
Liver microsomes = assay: Metabolic stability in rat liver microsomes assessed as intrinsic clearance; format: ADME, Microsome
Androgen receptor = biological target: T1, Androgen receptor (Homo sapiens, UniProt P10275); assay: Agonist activity at androgen receptor in human MDA-KB2 cells transfected with MMTV linked luciferase assessed as transcriptional activation by luciferase reporter gene assay
T1 sequence (P10275 whole entry): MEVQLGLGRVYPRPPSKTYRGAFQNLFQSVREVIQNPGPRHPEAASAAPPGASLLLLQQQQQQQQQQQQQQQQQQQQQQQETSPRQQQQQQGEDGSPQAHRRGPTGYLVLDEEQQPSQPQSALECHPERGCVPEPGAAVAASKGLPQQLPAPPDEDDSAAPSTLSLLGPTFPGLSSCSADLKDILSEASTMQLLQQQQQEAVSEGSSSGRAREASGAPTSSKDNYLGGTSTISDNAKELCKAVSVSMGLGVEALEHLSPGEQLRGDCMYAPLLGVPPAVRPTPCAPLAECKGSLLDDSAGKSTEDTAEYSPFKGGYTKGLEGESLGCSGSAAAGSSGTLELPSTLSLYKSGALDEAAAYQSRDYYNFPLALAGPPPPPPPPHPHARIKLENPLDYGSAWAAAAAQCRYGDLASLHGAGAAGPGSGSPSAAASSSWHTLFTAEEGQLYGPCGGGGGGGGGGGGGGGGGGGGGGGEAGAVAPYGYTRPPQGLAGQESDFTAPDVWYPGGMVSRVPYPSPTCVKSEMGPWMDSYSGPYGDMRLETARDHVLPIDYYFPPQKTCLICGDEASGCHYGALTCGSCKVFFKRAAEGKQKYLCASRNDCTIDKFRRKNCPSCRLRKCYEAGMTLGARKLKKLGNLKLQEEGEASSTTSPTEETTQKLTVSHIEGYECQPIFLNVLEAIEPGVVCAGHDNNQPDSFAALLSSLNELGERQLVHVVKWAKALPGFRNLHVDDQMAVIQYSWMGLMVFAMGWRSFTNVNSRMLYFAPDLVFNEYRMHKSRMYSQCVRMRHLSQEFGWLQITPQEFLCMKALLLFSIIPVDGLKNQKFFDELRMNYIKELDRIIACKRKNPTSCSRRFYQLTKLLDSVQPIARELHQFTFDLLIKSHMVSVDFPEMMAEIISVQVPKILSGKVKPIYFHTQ

[6] = Plasma concentration in Sprague-Dawley rat at 10 mg/kg, po after 30 mins; format: ADME, organism-based; design: dose 10 mg/kg, route oral
Rattus norvegicus [7] = assay: Androgenic effect in rat ORX model assessed as reversal of testosterone propionate-induced prostate weight treated at 10 mg/kg, po; format: functional, organism-based; design: dose 10 mg/kg; details: Prostate gland
[8] = Plasma concentration in Sprague-Dawley rat at 10 mg/kg, po after 10 mins; format: ADME, organism-based; design: dose 10 mg/kg, route oral
[9] = Volume of distribution at steady state in Beagle dog at 1 mg/kg, iv; format: ADME, organism-based, Canis lupus familiaris; design: dose 1 mg/kg, route intravenous; details: in vivo, read-out: Vdss
[10] = Clearance in Beagle dog at 1 mg/kg, iv; format: ADME, organism-based, Canis lupus familiaris; design: dose 1 mg/kg, route intravenous; details: in vivo
[11] = Volume of distribution at steady state in Sprague-Dawley rat at 1 mg/kg, iv; format: ADME, organism-based; design: dose 1 mg/kg, route intravenous; details: in vivo, read-out: Vdss
[12] = Cmax in Sprague-Dawley rat at 10 mg/kg, po; format: ADME, organism-based; design: dose 10 mg/kg, route oral; details: in vivo
[13] = AUC (0 to infinity) in Beagle dog at 1 mg/kg, iv; format: ADME, organism-based, Canis lupus familiaris; design: dose 1 mg/kg, route intravenous, time infinity; details: plasma
[14] = Metabolic stability in human hepatocyte assessed as half life; format: ADME, cell-based, Liver; details: hepatocytes
Rattus norvegicus [15] = assay: Anabolic effect in castrated rat levator ani muscle assessed as reversal of ORX-induced atrophy at 1 mg/kg/day sc using osmotic pump after 14 days; format: functional; details: route subcutaneous
In short: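 Orchiectomized male rats received compound by subcutaneous osmotic pump for 14 days at 0.1-3 (mg/kg)/day. […] Levator ani and ventral prostate were weighed after 2 weeks and compared with sham-operated vehicle-treated controls, expressed as reversal of ORX-induced atrophy.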

[16] = Agonist activity at androgen receptor LBD T877A mutant in mouse NIH3T3 cells transiently transfected with beta-galactosidase reporter gene assessed as cellular transformation by R-SAT assay; format: functional, cell-based
In short: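 AR expression vector transiently co-transfected (Polyfect) with β-galactosidase and coactivators SRC1, DRIP205 and GRIP1 into NIH-3T3 fibroblasts at 60-70% confluency. ONPG substrate added, absorbance read at 420 nm. EC50 from a hyperbolic fit. Mean ± SEM of three or more independent experiments.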

[17] = Plasma concentration in Sprague-Dawley rat at 1 mg/kg, iv after 30 mins; format: ADME, organism-based; design: dose 1 mg/kg, route intravenous

Cc1c(N2[C@@H]3CC[C@H]2C[C@@](C)(O)C3)ccc(C#N)c1Cl showed a concentration at 4 h [1] of 353 ng/mL, a concentration at 2 h [2] of 49.5 ng/mL and a bioavailability [3] of 38%. It also gave a bioavailability [4] of 38%, a concentration at 0.5 h [5] of 190 ng/mL and a CL (Liver microsomes) of 72 uL/ml.millig. The EC50 (Androgen receptor) was 0.251 nM, the concentration at 0.5 h [6] was 314 ng/mL and the Activity (Rattus norvegicus [7]) was “Active”. The concentration at 10 min [8] was 148 ng/mL, the Vd [9] was 6.1 L/kg and the clearance [10] was 42 mL/min/kg. It also gave a Vd [11] of 3.91 L/kg, a Cmax [12] of 421 ng/mL and an AUC(0-inf) [13] of 394 ng·h/mL. For the same compound, the half-life [14] was 5 h, the Activity (Rattus norvegicus [15]) was 67% and the EC50 [16] was 0.398 nM. The concentration at 0.5 h [17] was 234 ng/mL.
